# Where a SMILES comes first, the peptide text is derived from it. [ ]: non-standard residue; d: D form. ξ: configuration not given here. Dmt = Cc1cc(O)cc(C)c1C[C@H](N)C(=O)O; ξTiq(1-COOH) = O=C(O)C1NCCc2ccccc21; β3hF = N[C@H](CC(=O)O)Cc1ccccc1
# What was measured:
# Mu-type opioid receptor = Mu-type opioid receptor (Rattus norvegicus, UniProt P33535); test: Displacement of [3H]DAMGO from rat cortex mu opioid receptor after 30 mins by liquid scintillation counting analysis
# How it was run: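 Rat cortex membranes prepared in 50 mM Tris pH 7.4, spun 16,500 rpm for 10 min, and incubated 30 min at 37 °C. Competition against [³H]DAMGO. Assay ended by filtration on BSA-soaked GF/B filters. Ki values are means of two experiments.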
# [1] = biological target: Delta-type opioid receptor (Rattus norvegicus, UniProt P33533); test: Displacement of [3H]DPDPE from rat cortex delta opioid receptor after 2.5 hrs by liquid scintillation counting analysis
# [2] = Half life in rat brain homogenate at 10 uM; assay type: ADME, tissue-based
# How it was run: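 Peptide at a final 10 µM in rat brain homogenate (protein 21.2 mg/mL), incubated at 37 °C. Aliquots quenched in acetonitrile with internal standard in triplicate, centrifuged, and analysed by LC-MS/MS in MRM mode. Half-life from pseudo-first-order loss of the analyte/internal-standard ratio; mean of at least three experiments ± SEM.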
# [3] = biological target: Mu-type opioid receptor (Homo sapiens) (UniProt P35372); test: Agonist activity at mu opioid receptor (unknown origin) expressed in HEK293 cells assessed as change in cell morphology at 3.3 uM measured over 30 mins by label free binding assay relative to DAMGO; assay type: cell-based
# How it was run: (§1)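 Label-free biosensor (BIND) measuring cell spreading as increase in peak wavelength value. MOR in HEK293 cells, DOR in CHO cells, seeded 2 × 10⁴/well on fibronectin/collagen/albumin-coated plates and incubated overnight. Assay buffer was HBSS with 0.5–1% DMSO, equilibrated 30 min at room temperature before a baseline read. Compound added to a final 3.3 µM and read over 30 min. Response given as % of DAMGO 300 nM (MOR, n = 2) or DPDPE 10 nM (DOR, n = 4).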
# [4] = biological target: T1, Delta-type opioid receptor (Homo sapiens, UniProt P41143); test: Agonist activity at delta opioid receptor (unknown origin) expressed in CHO cells assessed as change in cell morphology at 3.3 uM measured over 30 mins by label free binding assay relative to DPDPE; assay type: cell-based; how it was run: as §1
# [5] = biological target: T1, Delta-type opioid receptor; test: Agonist activity at delta opioid receptor (unknown origin) expressed in CHO cells assessed as inhibition of forskolin-induced cAMP production at 500 nM after 30 mins by europium cryptate/d2 dye-based FRET analysis relative to DPDPE; assay type: functional, cell-based
# How it was run: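 DOR-expressing CHO cells, 20,000/well, exposed to test compound at 500 nM with 4 µM forskolin in PBS containing 1 mM IBMX for 30 min at room temperature. Cells then lysed with Europium cryptate and d2 acceptor reagents for 1 h, and cAMP read by FRET. Expressed as % of the 500 nM DPDPE response, n = 4.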
# Rattus norvegicus = organism: Rattus norvegicus; test: Selectivity ratio of Ki for rat cortex mu opioid receptor to Ki for rat cortex delta opioid receptor
# How it was run: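 Ki ratio (MOR/DOR), from Ki values that are means of two experiments. MOR: rat cortex homogenized in 50 mM Tris pH 7.4, spun, preincubated 30 min at 37 °C, spun again, then resuspended with bovine serum; displacement of [3H]DAMGO. DOR: 2 nM [3H]DPDPE; 2.5 h at 25 °C; unlabeled DPDPE as competitor. Filtration on GF/B.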
# [6] = Selectivity ratio of Ki for guinea pig cortex/cerebella kappa opioid receptor to Ki for rat cortex delta opioid receptor
# How it was run: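 Ki ratio (KOR/DOR), from Ki values that are means of two experiments. KOR: guinea pig cortex and cerebellum membranes in 50 mM Tris pH 7.4 with 10 mM MgCl2; 2 nM [3H]U69,593; 2 h at 25 °C; unlabeled U50,488 defines the curve and nonspecific binding. Filtration on GF/B.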
# Mu-type opioid receptor (Homo sapiens), sequence (P35372 whole entry): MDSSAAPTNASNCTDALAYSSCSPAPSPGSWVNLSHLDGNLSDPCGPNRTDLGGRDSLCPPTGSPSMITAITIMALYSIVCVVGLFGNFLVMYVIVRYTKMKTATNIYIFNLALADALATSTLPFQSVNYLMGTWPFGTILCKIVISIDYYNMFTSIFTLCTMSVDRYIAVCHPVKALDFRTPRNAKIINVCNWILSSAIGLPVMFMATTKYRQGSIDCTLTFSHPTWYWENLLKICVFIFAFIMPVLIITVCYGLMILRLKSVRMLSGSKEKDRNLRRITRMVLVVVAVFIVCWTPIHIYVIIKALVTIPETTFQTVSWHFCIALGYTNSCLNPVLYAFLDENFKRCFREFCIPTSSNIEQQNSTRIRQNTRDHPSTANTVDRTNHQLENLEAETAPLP
# Mu-type opioid receptor, sequence (P33535 whole entry): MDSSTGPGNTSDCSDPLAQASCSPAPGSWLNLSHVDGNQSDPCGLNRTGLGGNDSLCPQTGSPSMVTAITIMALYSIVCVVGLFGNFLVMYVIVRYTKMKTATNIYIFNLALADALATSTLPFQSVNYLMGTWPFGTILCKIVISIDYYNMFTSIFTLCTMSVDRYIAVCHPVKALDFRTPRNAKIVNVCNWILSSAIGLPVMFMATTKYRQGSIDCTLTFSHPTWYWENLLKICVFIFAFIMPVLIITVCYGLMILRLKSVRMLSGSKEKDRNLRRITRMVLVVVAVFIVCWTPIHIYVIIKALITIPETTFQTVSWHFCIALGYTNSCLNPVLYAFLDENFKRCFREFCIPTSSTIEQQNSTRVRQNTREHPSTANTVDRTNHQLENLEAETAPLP
# T1 sequence (P41143 whole entry): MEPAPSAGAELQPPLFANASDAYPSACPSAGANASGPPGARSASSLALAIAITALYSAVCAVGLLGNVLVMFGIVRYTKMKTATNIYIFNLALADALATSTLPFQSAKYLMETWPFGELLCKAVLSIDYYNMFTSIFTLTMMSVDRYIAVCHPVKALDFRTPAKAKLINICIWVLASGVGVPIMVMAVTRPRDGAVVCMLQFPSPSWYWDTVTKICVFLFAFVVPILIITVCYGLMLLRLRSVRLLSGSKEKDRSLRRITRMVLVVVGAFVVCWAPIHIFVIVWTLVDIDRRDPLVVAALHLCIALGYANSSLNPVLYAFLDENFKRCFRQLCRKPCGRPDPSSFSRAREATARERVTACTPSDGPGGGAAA
# Delta-type opioid receptor (Rattus norvegicus, UniProt P33533), sequence (P33533 whole entry): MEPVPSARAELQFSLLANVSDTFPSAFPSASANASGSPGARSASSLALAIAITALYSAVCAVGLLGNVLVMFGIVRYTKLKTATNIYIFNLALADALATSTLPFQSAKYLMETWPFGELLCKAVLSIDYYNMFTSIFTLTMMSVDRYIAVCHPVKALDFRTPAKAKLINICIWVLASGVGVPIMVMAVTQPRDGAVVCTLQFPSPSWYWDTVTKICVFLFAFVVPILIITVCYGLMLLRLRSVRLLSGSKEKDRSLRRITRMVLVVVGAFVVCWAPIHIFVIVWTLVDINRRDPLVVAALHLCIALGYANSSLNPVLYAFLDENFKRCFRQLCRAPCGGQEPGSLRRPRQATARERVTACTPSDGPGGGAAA
SMILES,Ki (Mu-type opioid receptor) [nM],Ki [1] [nM],half-life at 10 µM [2] [min],further results
NC(=O)[C@H](Cc1ccccc1)NC(=O)C[C@H](Cc1ccccc1)NC(=O)[C@@H]1CCCN1C(=O)[C@@H](N)Cc1ccc(O)cc1,24,385,,
NC(=O)[C@H](O)[C@H](Cc1ccccc1)NC(=O)[C@H](Cc1ccccc1)NC(=O)[C@@H]1CCCN1C(=O)[C@@H](N)Cc1ccc(O)cc1,33,,,
NC(=O)[C@H](Cc1ccccc1)NC(=O)[C@H](O)[C@H](Cc1ccccc1)NC(=O)[C@@H]1CCCN1C(=O)[C@@H](N)Cc1ccc(O)cc1,9,3290,6.52,
NC(=O)[C@H](Cc1ccccc1)NC(=O)[C@H](O)[C@@H](Cc1ccccc1)NC(=O)[C@@H]1CCCN1C(=O)[C@@H](N)Cc1ccc(O)cc1,2080,1220,,
Cc1cc(O)cc(C)c1C[C@H](N)C(=O)N1CCc2ccccc2C1C(=O)N[C@@H](Cc1c[nH]c2ccccc12)C(=O)N[C@@H](Cc1ccccc1)[C@H](O)C(N)=O (stereo not given in full),3,0.8,> 120,Activity [3]: 50%; Activity [4]: 45%; inhibition [5]: 104%
NC(=O)[C@H](Cc1ccccc1)NC(=O)[C@@H](O)[C@@H](Cc1ccccc1)NC(=O)[C@@H]1CCCN1C(=O)[C@@H](N)Cc1ccc(O)cc1,202,593,,
NC(=O)[C@H](O)[C@@H](Cc1ccccc1)NC(=O)[C@H](Cc1ccccc1)NC(=O)[C@@H]1CCCN1C(=O)[C@@H](N)Cc1ccc(O)cc1,447,,,
Cc1cc(O)cc(C)c1C[C@H](N)C(=O)N1CCc2ccccc2C1C(=O)N[C@@H](Cc1ccccc1)C(=O)N[C@H](CC(N)=O)Cc1ccccc1 (stereo partly drawn) (H-[Dmt][ξTiq(1-COOH)]F[β3hF]-NH2),15,1,28.9,Ratio Ki (Rattus norvegicus): 15; Ratio Ki [6]: 30
NC(=O)[C@H](Cc1ccccc1)NC(=O)[C@@H](O)[C@H](Cc1ccccc1)NC(=O)[C@@H]1CCCN1C(=O)[C@@H](N)Cc1ccc(O)cc1,497,1790,,
NC(=O)[C@@H](O)[C@H](Cc1ccccc1)NC(=O)[C@H](Cc1c[nH]c2ccccc12)NC(=O)[C@@H]1CCCN1C(=O)[C@@H](N)Cc1ccc(O)cc1,10,508,3.57,
Cc1cc(O)cc(C)c1C[C@H](N)C(=O)N1CCc2ccccc2C1C(=O)N[C@@H](Cc1c[nH]c2ccccc12)C(=O)N[C@@H](Cc1ccccc1)C(N)=O (stereo not given in full) (H-[Dmt][ξTiq(1-COOH)]WF-NH2),5,2,32.2,Activity [3]: 43%; Activity [4]: 26%; inhibition [5]: 87%
NC(=O)C(Cc1ccc2ccccc2c1)NC(=O)[C@H](O)[C@H](Cc1ccccc1)NC(=O)[C@@H]1CCCN1C(=O)[C@@H](N)Cc1ccc(O)cc1 (stereo not given in full),39,757,,
Cc1cc(O)cc(C)c1C[C@H](N)C(=O)N1CCc2ccccc2C1C(=O)N[C@@H](Cc1c[nH]c2ccccc12)C(=O)N[C@H](CC(N)=O)Cc1ccccc1 (stereo partly drawn) (H-[Dmt][ξTiq(1-COOH)]W[β3hF]-NH2),14,1,> 120,
Cc1cc(O)cc(C)c1C[C@H](N)C(=O)N1CCc2ccccc2C1C(=O)N[C@H](CC(=O)N[C@@H](Cc1ccccc1)C(N)=O)Cc1ccccc1 (stereo partly drawn) (H-[Dmt][ξTiq(1-COOH)][β3hF]F-NH2),6,1,> 120,Ratio Ki (Rattus norvegicus): 6
NC(=O)[C@@H](O)[C@H](Cc1ccccc1)NC(=O)[C@H](Cc1ccccc1)NC(=O)[C@@H]1CCCN1C(=O)[C@@H](N)Cc1ccc(O)cc1,17,,2.3,
NC(=O)C(Cc1ccc(F)cc1)NC(=O)[C@H](O)[C@H](Cc1ccccc1)NC(=O)[C@@H]1CCCN1C(=O)[C@@H](N)Cc1ccc(O)cc1 (stereo not given in full),207,829,,
Cc1cc(O)cc(C)c1C[C@H](N)C(=O)N1CCc2ccccc2C1C(=O)N[C@@H](Cc1ccccc1)C(=O)N[C@@H](Cc1ccccc1)[C@@H](O)C(N)=O (stereo not given in full),15,0.5,82.6,Activity [3]: 52%; Activity [4]: 22%
NC(=O)[C@H](O)[C@@H](Cc1ccccc1)NC(=O)[C@H](Cc1c[nH]c2ccccc12)NC(=O)[C@@H]1CCCN1C(=O)[C@@H](N)Cc1ccc(O)cc1,243,441,,
NC(=O)[C@H](Cc1c[nH]c2ccccc12)NC(=O)[C@H](O)[C@H](Cc1ccccc1)NC(=O)[C@@H]1CCCN1C(=O)[C@@H](N)Cc1ccc(O)cc1,13,,,
NC(=O)[C@H](Cc1ccccc1)NC(=O)[C@H](Cc1c[nH]c2ccccc12)NC(=O)[C@@H]1CCCN1C(=O)[C@@H](N)Cc1ccc(O)cc1,,,,Activity [4]: 49%
NC(=O)C[C@H](Cc1ccccc1)NC(=O)[C@H](Cc1ccccc1)NC(=O)[C@@H]1CCCN1C(=O)[C@@H](N)Cc1ccc(O)cc1,23,2500,,
NC(=O)[C@H](Cc1ccccc1)NC(=O)[C@H](Cc1ccccc1)NC(=O)[C@@H]1CCCN1C(=O)[C@@H](N)Cc1ccc(O)cc1 [ENDOMORPHIN 2],,,0.75,Activity [3]: 98%; Activity [4]: 52%
N=C(N)NCCC[C@H](NC(=O)[C@H](O)[C@H](Cc1ccccc1)NC(=O)[C@@H]1CCCN1C(=O)[C@@H](N)Cc1ccc(O)cc1)C(N)=O,86,483,,
NC(=O)[C@@H](O)[C@@H](Cc1ccccc1)NC(=O)[C@H](Cc1c[nH]c2ccccc12)NC(=O)[C@@H]1CCCN1C(=O)[C@@H](N)Cc1ccc(O)cc1,176,287,,
NC(=O)[C@H](O)[C@H](Cc1ccccc1)NC(=O)[C@H](Cc1c[nH]c2ccccc12)NC(=O)[C@@H]1CCCN1C(=O)[C@@H](N)Cc1ccc(O)cc1,25,453,,
NC(=O)C[C@H](Cc1ccccc1)NC(=O)[C@H](Cc1c[nH]c2ccccc12)NC(=O)[C@@H]1CCCN1C(=O)[C@@H](N)Cc1ccc(O)cc1,10,4110,4.57,
NC(=O)[C@@H](O)[C@@H](Cc1ccccc1)NC(=O)[C@H](Cc1ccccc1)NC(=O)[C@@H]1CCCN1C(=O)[C@@H](N)Cc1ccc(O)cc1,324,,,
Cc1cc(O)cc(C)c1C[C@H](N)C(=O)N1CCc2ccccc2C1C(=O)N[C@@H](Cc1ccccc1)C(=O)N[C@@H](Cc1ccccc1)[C@H](O)C(N)=O (stereo not given in full),12,1,49,Activity [3]: 51%; Activity [4]: 82%

# Reference: ChEMBL document CHEMBL3407426, “Synthesis and biological evaluations of novel endomorphin analogues containing α-hydroxy-β-phenylalanine (AHPBA) displaying mixed μ/δ opioid receptor agonist and δ opioid receptor antagonist activities” (Eur J Med Chem, 2015)
